Test results: ChEMBL document CHEMBL4715736, “Identification of anticancer agents based on the thieno[2,3-b]pyridine and 1H-pyrazole molecular scaffolds” (2016)

Key:
Type in all cases: functional
MOLT-4 = test: Growth inhibition of human MOLT-4 cells assessed as cell growth at 0.01 uM incubated for 48 hrs by sulforhodamine B assay relative to control; details: read-out: Activity
NCI-H522 [1] = test: Growth inhibition of human NCI-H522 cells assessed as cell growth at 0.01 uM incubated for 48 hrs by sulforhodamine B assay relative to control; details: read-out: Activity
COLO 205 = test: Growth inhibition of human COLO 205 cells assessed as cell growth at 0.01 uM incubated for 48 hrs by sulforhodamine B assay relative to control; details: read-out: Activity
Outline: (§1)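 NCI Developmental Therapeutics Program NCI60 panel. Compounds that were active in the 10 µM one-dose screen went on to dose–response testing. Growth at each concentration is expressed relative to untreated control (100%). GI50 (concentration giving 50% of maximal inhibition of proliferation) and TGI (concentration giving total growth inhibition) were derived from the curves.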

HCT-116 [2] = test: Growth inhibition of human HCT-116 cells assessed as cell growth at 0.01 uM incubated for 48 hrs by sulforhodamine B assay relative to control; details: read-out: Activity
NCI/ADR-RES [3] = test: Growth inhibition of human NCI/ADR-RES cells assessed as cell growth at 0.01 uM incubated for 48 hrs by sulforhodamine B assay relative to control; details: read-out: Activity
TK-10 = test: Growth inhibition of human TK-10 cells assessed as cell growth at 0.01 uM incubated for 48 hrs by sulforhodamine B assay relative to control; details: read-out: Activity
MCF7 = test: Growth inhibition of human MCF7 cells assessed as cell growth at 0.01 uM incubated for 48 hrs by sulforhodamine B assay relative to control; details: read-out: Activity
RPMI-8226 [4] = test: Growth inhibition of human RPMI-8226 cells assessed as cell growth at 0.1 uM incubated for 48 hrs by sulforhodamine B assay relative to control; details: read-out: Activity
A549 [5] = test: Growth inhibition of human A549/ATCC cells assessed as cell growth at 0.1 uM incubated for 48 hrs by sulforhodamine B assay relative to control; details: read-out: Activity; outline: as §1
NCI-H522 [6] = test: Growth inhibition of human NCI-H522 cells assessed as cell growth at 0.1 uM incubated for 48 hrs by sulforhodamine B assay relative to control; details: read-out: Activity
HCT-116 [7] = test: Growth inhibition of human HCT-116 cells assessed as cell growth at 0.1 uM incubated for 48 hrs by sulforhodamine B assay relative to control; details: read-out: Activity
HCT-15 [8] = test: Growth inhibition of human HCT-15 cells assessed as cell growth at 0.1 uM incubated for 48 hrs by sulforhodamine B assay relative to control; details: read-out: Activity
SF-295 [9] = test: Growth inhibition of human SF-295 cells assessed as cell growth at 0.1 uM incubated for 48 hrs by sulforhodamine B assay relative to control; details: read-out: Activity
OVCAR-3 = test: Growth inhibition of human OVCAR-3 cells assessed as cell growth at 0.1 uM incubated for 48 hrs by sulforhodamine B assay relative to control; details: read-out: Activity
NCI/ADR-RES [10] = test: Growth inhibition of human NCI/ADR-RES cells assessed as cell growth at 0.1 uM incubated for 48 hrs by sulforhodamine B assay relative to control; details: read-out: Activity
K562 = test: Growth inhibition of human K562 cells assessed as cell growth at 1 uM incubated for 48 hrs by sulforhodamine B assay relative to control; details: read-out: Activity
SF-295 [11] = test: Growth inhibition of human SF-295 cells assessed as cell growth at 1 uM incubated for 48 hrs by sulforhodamine B assay relative to control; details: read-out: Activity
SK-MEL-5 [12] = test: Growth inhibition of human SK-MEL-5 cells assessed as cell growth at 1 uM incubated for 48 hrs by sulforhodamine B assay relative to control; details: read-out: Activity
OVCAR-4 = test: Growth inhibition of human OVCAR-4 cells assessed as cell growth at 1 uM incubated for 48 hrs by sulforhodamine B assay relative to control; details: read-out: Activity
RXF 393 = test: Growth inhibition of human RXF 393 cells assessed as cell growth at 1 uM incubated for 48 hrs by sulforhodamine B assay relative to control; details: read-out: Activity
RPMI-8226 [13] = test: Growth inhibition of human RPMI-8226 cells assessed as cell growth at 100 uM incubated for 48 hrs by sulforhodamine B assay relative to control; details: read-out: Activity
SR [14] = test: Growth inhibition of human SR cells assessed as cell growth at 100 uM incubated for 48 hrs by sulforhodamine B assay relative to control; details: read-out: Activity
A549 [15] = test: Growth inhibition of human A549/ATCC cells assessed as cell growth at 100 uM incubated for 48 hrs by sulforhodamine B assay relative to control; details: read-out: Activity; outline: as §1
NCI-H460 = test: Growth inhibition of human NCI-H460 cells assessed as cell growth at 100 uM incubated for 48 hrs by sulforhodamine B assay relative to control; details: read-out: Activity
M14 [16] = test: Growth inhibition of human M14 cells assessed as cell growth at 100 uM incubated for 48 hrs by sulforhodamine B assay relative to control; details: read-out: Activity
SK-MEL-5 [17] = test: Growth inhibition of human SK-MEL-5 cells assessed as cell growth at 100 uM incubated for 48 hrs by sulforhodamine B assay relative to control; details: read-out: Activity
SN12C = test: Growth inhibition of human SN12C cells assessed as cell growth at 100 uM incubated for 48 hrs by sulforhodamine B assay relative to control; details: read-out: Activity
SR [18] = test: Growth inhibition of human SR cells incubated for 48 hrs by sulforhodamine B assay
Outline: (§2)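 NCI DTP 60-line human tumour panel. Dose-response curves were run only for ligands active in the initial 10 µM screen. GI50 (concentration giving 50% of maximal inhibition of proliferation) and TGI (concentration giving total growth inhibition) were derived from these curves.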

HCT-15 [19] = test: Growth inhibition of human HCT-15 cells incubated for 48 hrs by sulforhodamine B assay
Outline: (§3)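 NCI60 panel at the NCI Developmental Therapeutics Program. Only compounds active in the 10 µM screen went to dose-response testing. GI50, the concentration giving 50% of maximal inhibition of proliferation, and TGI, the concentration giving total growth inhibition, were derived from the dose-response curves.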

SNB-19 = test: Growth inhibition of human SNB-19 cells incubated for 48 hrs by sulforhodamine B assay; outline: as §2
U-251 [20] = test: Growth inhibition of human U-251 cells incubated for 48 hrs by sulforhodamine B assay; outline: as §2
M14 [21] = test: Growth inhibition of human M14 cells incubated for 48 hrs by sulforhodamine B assay; outline: as §3
CAKI-1 = test: Growth inhibition of human CAKI-1 cells incubated for 48 hrs by sulforhodamine B assay; details: for CC50: read-out: LC50 (the source's name); outline: as §1
U-251 [22] = test: Growth inhibition of human U-251 cells assessed as cell growth at 0.1 uM incubated for 48 hrs by sulforhodamine B assay relative to control; details: read-out: Activity
PC-3 = test: Growth inhibition of human PC-3 cells incubated for 48 hrs by sulforhodamine B assay; outline: as §2

## CCc1ccccc1NC(=O)c1sc2nc3c(cc2c1N)C(=O)CCC3
MOLT-4
  growth at 0.01 µM: 102%
NCI-H522 [1]
  growth at 0.01 µM: 106%
COLO 205
  growth at 0.01 µM: 102%
HCT-116 [2]
  growth at 0.01 µM: 99%
NCI/ADR-RES [3]
  growth at 0.01 µM: 102%
TK-10
  growth at 0.01 µM: 93%
MCF7
  growth at 0.01 µM: 82%
RPMI-8226 [4]
  growth at 0.1 µM: 96%
A549 [5]
  growth at 0.1 µM: 88%
NCI-H522 [6]
  growth at 0.1 µM: 88%
HCT-116 [7]
  growth at 0.1 µM: 99%
HCT-15 [8]
  growth at 0.1 µM: 74%
SF-295 [9]
  growth at 0.1 µM: 76%
OVCAR-3
  growth at 0.1 µM: 100%
NCI/ADR-RES [10]
  growth at 0.1 µM: 88%
K562
  growth at 1 µM: 22%
SF-295 [11]
  growth at 1 µM: 13%
SK-MEL-5 [12]
  growth at 1 µM: 11%
OVCAR-4
  growth at 1 µM: 45%
RXF 393
  growth at 1 µM: -8%
RPMI-8226 [13]
  growth at 100 µM: -5%
SR [14]
  growth at 100 µM: 2%
A549 [15]
  growth at 100 µM: 12%
NCI-H460
  growth at 100 µM: 3%
M14 [16]
  growth at 100 µM: 7%
SK-MEL-5 [17]
  growth at 100 µM: 2%
SN12C
  growth at 100 µM: 22%
SR [18]
  GI50: 0.406 µM
  LC50: > 100 µM
  TGI: > 100 µM
HCT-15 [19]
  GI50: 0.349 µM
  LC50: > 100 µM
  TGI: > 100 µM
SNB-19
  GI50: 0.763 µM
  LC50: > 100 µM
  TGI: > 100 µM
U-251 [20]
  GI50: 0.499 µM
  LC50 (concentration killing 50% of cells): > 100 µM
  TGI: 29.1 µM
M14 [21]
  GI50: 0.291 µM
  LC50 (concentration killing 50% of cells): > 100 µM
  TGI: > 100 µM
CAKI-1
  GI50: 0.504 µM
  TGI: > 100 µM
  CC50: > 100 µM

## Cc1cccc(NC(=O)c2sc3nc4c(cc3c2N)C(=O)CCC4)c1
MOLT-4
  growth at 0.01 µM: 97%
NCI-H522 [1]
  growth at 0.01 µM: 84%
COLO 205
  growth at 0.01 µM: 92%
HCT-116 [2]
  growth at 0.01 µM: 93%
NCI/ADR-RES [3]
  growth at 0.01 µM: 98%
TK-10
  growth at 0.01 µM: 91%
MCF7
  growth at 0.01 µM: 86%
RPMI-8226 [4]
  growth at 0.1 µM: 94%
A549 [5]
  growth at 0.1 µM: 78%
NCI-H522 [6]
  growth at 0.1 µM: 51%
HCT-116 [7]
  growth at 0.1 µM: 68%
HCT-15 [8]
  growth at 0.1 µM: 48%
SF-295 [9]
  growth at 0.1 µM: 60%
U-251 [22]
  growth at 0.1 µM: 74%
OVCAR-3
  growth at 0.1 µM: 81%
NCI/ADR-RES [10]
  growth at 0.1 µM: 69%
K562
  growth at 1 µM: 21%
SF-295 [11]
  growth at 1 µM: 9%
SK-MEL-5 [12]
  growth at 1 µM: 16%
OVCAR-4
  growth at 1 µM: 44%
RXF 393
  growth at 1 µM: -16%
RPMI-8226 [13]
  growth at 100 µM: 21%
A549 [15]
  growth at 100 µM: 19%
NCI-H460
  growth at 100 µM: 7%
M14 [16]
  growth at 100 µM: -48%
SK-MEL-5 [17]
  growth at 100 µM: -30%
SN12C
  growth at 100 µM: -33%
HCT-15 [19]
  GI50: 0.27 µM
  LC50: > 100 µM
  TGI: > 100 µM
SNB-19
  GI50: 0.403 µM
  LC50: > 100 µM
  TGI: > 100 µM
U-251 [20]
  GI50: 0.261 µM
  LC50 (concentration killing 50% of cells): ≥ 100 µM
  TGI: ≥ 100 µM
M14 [21]
  GI50: 0.165 µM
  LC50 (concentration killing 50% of cells): > 100 µM
  TGI: ≥ 100 µM
CAKI-1
  GI50: 0.359 µM
  TGI: > 100 µM
  CC50: > 100 µM
PC-3
  GI50: 0.393 µM
  TGI: ≥ 100 µM
PC-3; read-out: LC50 (the source's name)
  CC50: > 100 µM
